Results as given in the array DNA melting data of Ke et al. (doi:10.1101/2024.01.08.574731).

Tests used:
[1] = folding enthalpy; higher = less favourable; fluorescence melt of hairpins on a sequencing array, two-state fit; conditions: sodium 0.088 M
Procedure, shortened: (§1)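 On a sequenced MiSeq flow cell, library hairpins with annealed Cy3 and quencher oligos were imaged for Cy3 fluorescence in 2.5 °C steps up to 60 °C, in 50 mM Na-HEPES pH 8.0, 25 mM NaCl. Normalisation used pre-quench Cy3 and control constructs. Bootstrapped two-state fits gave melting temperature and folding enthalpy, combined by inverse variance across four replicates and with fitted temperatures raised by 9.35 °C to match UV melts.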

[2] = melting temperature; fluorescence melt of hairpins on a sequencing array, two-state fit, raised by 9.35 °C to match UV melts; conditions: sodium 0.088 M
Procedure, shortened: as §1

Row | Sequence | folding enthalpy [1] | Tm [2]
1 | GCCTCGCGAAAGCGTCGC ((..(((....)))..)) | -12.2 kcal/mol | 43.1 °C
2 | GCTCAGCGAAAGCAGTGC ((.(.((....)).).)) | -13.2 kcal/mol | 44.4 °C
3 | GCGAGGGTCGC ((((...)))) | -7.26 kcal/mol | 62 °C
4 | GGGCACCGAAAGGTCCCC (((.(((....))).))) | -17.8 kcal/mol | 54.7 °C
5 | GATCACGAAAGTGGGATC ((((((....)))..))) | -15.6 kcal/mol | 38 °C
6 | GGCGACGAAAGTCTTGCC ((((((....)))..))) | -19.3 kcal/mol | 48.9 °C
7 | GCCAACGGAAACGTCAGC ((..(((....)))..)) | -12.1 kcal/mol | 28.3 °C
8 | GGTAACCCGAAAGGGACC (((..(((....)))))) | -14.9 kcal/mol | 36.5 °C
9 | GCGGTGTCCGC ((((...)))) | -23 kcal/mol | 58.2 °C
10 | GGCTTCGAAAGAATCGCC ((((((....)))..))) | -27.7 kcal/mol | 35.8 °C
11 | GGGGCTGGAAACAGTCCC (((.(((....))).))) | -50.6 kcal/mol | 59.1 °C
12 | GATCAAAGCTTTGATC ((((((....)))))) | -57.4 kcal/mol | 50.8 °C
13 | GCGACCGCTCGC ((((....)))) | -17.3 kcal/mol | 48.1 °C
14 | GTCCTGCCGAAAGGCGAC (((..(((....)))))) | -9.38 kcal/mol | 33.2 °C
15 | GCGTGCACACGC ((((....)))) | -25.7 kcal/mol | 68 °C
16 | GTGAGGCGAAAGCCCAC (((.(((....)))))) | -18.4 kcal/mol | 61.8 °C
17 | GTGTAGGCGAAAGCCCAC (((..(((....)))))) | -17.4 kcal/mol | 44.5 °C
18 | GACCAGGGAAACCTGGCC (.(((((....))))).) | -15.2 kcal/mol | 45.5 °C
19 | GTGTTACGAAAGTACCAC (((.(((....))).))) | -29.4 kcal/mol | 43.2 °C
20 | GCGTCAACGAAAGTTCGC (((..(((....)))))) | -27.6 kcal/mol | 45 °C

Row | Sequence | folding enthalpy [1] | Tm [2]
21 | GGGAGCGAAAGCTACCC ((((((....))).))) | -15.7 kcal/mol | 62.8 °C
22 | GCAAACGAAAGTTTTGC ((((((....))).))) | -28.5 kcal/mol | 49.4 °C
23 | GTGTTGGGAAACCGACAC ((((.((....)).)))) | -45.5 kcal/mol | 53.6 °C
24 | CACGTGAAAACGTG (((((....))))) | -24.9 kcal/mol | 58.6 °C
25 | GATCTCGCCGGAGATC ((((((....)))))) | -35.5 kcal/mol | 54.4 °C
26 | GCTAGGCGAAAGCCACGC ((..(((....)))..)) | -14.3 kcal/mol | 41.5 °C
27 | GTTGGGCCGAAAGGCAAC (((..(((....)))))) | -15.3 kcal/mol | 45.4 °C
28 | GATCCGTGGCGGATC ((((((...)))))) | -41.5 kcal/mol | 56.3 °C
29 | GATCGGCCATCCGATC ((((((....)))))) | -40.4 kcal/mol | 55.5 °C
30 | GACCATGGAAACACGGTC ((((.((....)).)))) | -31.7 kcal/mol | 42.5 °C
31 | GATCAAACCTTGATC ((((((...)))))) | -29.1 kcal/mol | 40.9 °C
32 | GGAACTGGAAACAGTTCC (((((((....))))))) | -42.7 kcal/mol | 65.7 °C
33 | GGACGAGGAAACTTGTCC ((((.((....)).)))) | -43.5 kcal/mol | 50.7 °C
34 | GTGCGCGGAAACGCACAC (((.(((....))).))) | -19.2 kcal/mol | 65.5 °C
35 | GCCTATGCGAAAGCAGGC (((..(((....)))))) | -23.1 kcal/mol | 54 °C
36 | GAAACTGGAAACAGCTTC (((.(((....))).))) | -31.1 kcal/mol | 32.5 °C
37 | GATCCCGCTCGGGATC ((((((....)))))) | -34 kcal/mol | 65.8 °C
38 | GCAGAGCGAAAGCTTGGC ((..(((....)))..)) | -18.8 kcal/mol | 49.5 °C
39 | GCTGTAGGAAACTATGGC ((..(((....)))..)) | -26.3 kcal/mol | 34.7 °C
